Activity calls are given as the source filed them. The calls are words filed in the database; no cut-off is given here.
Key:
[1] = Inhibition of sickling in sickle cell RBCs from blood isolated from patient with homozygous SS at 2 mM under hypoxic conditions incubated for 2 hrs; format: functional; conditions: Homo sapiens, Erythrocyte
In short: (§1)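 SS blood, hematocrit 20%, preincubated under air with compound (0.5, 1, 2 mM) for 1 h at 37 °C, then 2 h hypoxia (2.5% O2/97.5% N2) at 37 °C. Aliquots are fixed in 2% glutaraldehyde without air exposure. Cell morphology is scored from bright-field images at 40×. Three biological replicates, mean ± SD.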

Erythrocyte = assay: Inhibition of sickling in sickle cell RBCs from blood isolated from patient with homozygous SS under hypoxic conditions incubated for 2 hrs; format: functional, tissue-based; conditions: Homo sapiens; in short: as §1
Red blood cell [2] = assay: Binding affinity to Hemoglobin in sickle cell RBCs from blood isolated from patient with homozygous SS assessed as increase in hemoglobin modification under hypoxic conditions incubated for 2 hrs […]; format: tissue-based; conditions: Homo sapiens
In short: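 SS blood, hematocrit 20%, incubated under air with compound (0.5, 1, 2 mM) at 37 °C for 1 h, then hypoxic (2.5% O2/97.5% N2) at 37 °C for 2 h. Cells are washed and hemolyzed. Lysate is run on weak cation-exchange HPLC to quantify Hb adduct (modified Hb). Three biological replicates, mean ± SD.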

Red blood cell [3] = assay: Binding affinity to Hemoglobin in sickle cell RBCs from blood isolated from patient with homozygous SS assessed as increase in Hb affinity for oxygen under hypoxic conditions incubated for 2 hrs by oxygen equilibrium curve study; format: tissue-based; conditions: Homo sapiens
In short: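 SS blood, hematocrit 20%, incubated under air with compound (0.5, 1, 2 mM) at 37 °C for 1 h, then hypoxic (2.5% O2/97.5% N2) at 37 °C for 2 h. Cells are washed in PBS and hemolyzed hypotonically. Lysate in 0.1 M potassium phosphate pH 7.0 is run by Hemox analysis for P50. ΔP50 is given as percent of DMSO control. Three biological replicates, mean ± SD.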

Homo sapiens [4] = organism: Homo sapiens; assay: Binding affinity to Hemoglobin in normal human whole blood assessed as increase in Hb affinity for oxygen at 2 mM incubated for 24 hrs by oxygen equilibrium curve study; format: tissue-based
In short: (§2)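 Normal human whole blood, hematocrit 30%, incubated with or without compound in DMSO (0.5, 1.0 or 2.0 mM; 2 mM for the time course) at 37 °C. The blood is tonometered about 7 min at 37 °C against gas with 0.804, 2.935 and 5.528% O2 (6, 20, 40 mmHg). sO2 and pO2 are read on a blood gas analyzer. ΔP50% is taken relative to no compound. Time course sampled at 1, 2, 4, 8, 12, 24 h.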

Homo sapiens [5] = organism: Homo sapiens; assay: Binding affinity to Hemoglobin in normal human whole blood assessed as increase in Hb affinity for oxygen at 2 mM incubated for 1 to 24 hrs by oxygen equilibrium curve study; format: tissue-based; conditions: time 1-24 hrs; in short: as §2

SMILES	inhibition at 2000 µM [1] [%]	inhibition (Erythrocyte)	Activity (Red blood cell [2])	Activity (Red blood cell [3])	Activity (Homo sapiens [4])	Activity (Homo sapiens [5]) [%]
COC(=O)c1ccnc(COc2ccc(OC)cc2C=O)c1	> 90	Dose-dependent effect	Dose-dependent effect	Dose-dependent effect	Active	
COc1cc(C=O)ccc1O						21

Reference: ChEMBL document CHEMBL4673298, “Exploration of Structure-Activity Relationship of Aromatic Aldehydes Bearing Pyridinylmethoxy-Methyl Esters as Novel Antisickling Agents” (J Med Chem, 2020)
